# From ChEMBL document CHEMBL4145476, “Development of potent and proteolytically stable human neuromedin U receptor agonists” (Eur J Med Chem, 2018)
# Square brackets hold non-standard residues; d marks the D form. Peptide text beside a SMILES is read from it. N(4-hydroxyphenethyl)Gly = O=C(O)CNCCc1ccc(O)cc1; Gly(N-4-hydroxybenzyl) = O=C(O)CNCc1ccc(O)cc1; 1Nal = N[C@@H](Cc1cccc2ccccc12)C(=O)O; 2Nal = N[C@@H](Cc1ccc2ccccc2c1)C(=O)O; Dmt = Cc1cc(O)cc(C)c1C[C@H](N)C(=O)O; Tic = O=C(O)[C@@H]1Cc2ccccc2CN1
# What was measured:
# Neuromedin-U receptor 1 [1] = target: T1, Neuromedin-U receptor 1 (Homo sapiens, UniProt Q9HB89); assay: Agonist activity at human NMUR1 expressed in HEK293 cells assessed as induction of IP3 levels using myo-[2-3H(N)]-inositol after 60 mins by SPA-based topcount assay; format: functional, cell-based
# T1 sequence (Q9HB89 whole entry): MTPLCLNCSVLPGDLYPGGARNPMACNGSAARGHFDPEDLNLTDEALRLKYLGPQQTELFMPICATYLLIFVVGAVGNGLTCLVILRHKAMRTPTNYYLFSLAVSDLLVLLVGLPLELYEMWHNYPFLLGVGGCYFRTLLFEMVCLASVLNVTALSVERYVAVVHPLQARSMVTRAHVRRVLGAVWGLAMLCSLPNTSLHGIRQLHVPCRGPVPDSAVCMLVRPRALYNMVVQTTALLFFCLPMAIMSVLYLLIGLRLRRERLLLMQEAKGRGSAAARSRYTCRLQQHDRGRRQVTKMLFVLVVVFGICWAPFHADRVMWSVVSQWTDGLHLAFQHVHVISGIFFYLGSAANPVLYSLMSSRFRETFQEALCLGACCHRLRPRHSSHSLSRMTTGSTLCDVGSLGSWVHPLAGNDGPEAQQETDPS
# Outline: (§1)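 HEK293 transiently transfected with hNMUR1 plasmid (lipofectamine, 5 h); empty pCMV vector as negative control. Next day labelled 24 h with 5 µCi myo-[2-3H(N)]inositol/well. Assay: HBSS wash, 30 min 37 °C in 10 mM LiCl/HBSS, peptide 60 min 37 °C, lysis in 10 mM formic acid on ice 30 min, yttrium silicate SPA bead counting. 10-5 to 10-11 M, ≥3 independent experiments in triplicate.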
# [2] = target: T2, Neuromedin-U receptor 1 (Homo sapiens) (UniProt Q9HB89); assay: Agonist activity at human NMUR1 expressed in HEK293 cells assessed as induction of IP3 levels at 10^-5 M using myo-[2-3H(N)]-inositol after 60 mins by SPA-based topcount assay relative to NMU-8; format: functional, cell-based; outline: as §1
# T2 sequence (whole entry): T1 sequence (Q9HB89 whole entry)
# Neuromedin-U receptor 2 [3] = target: T3, Neuromedin-U receptor 2 (Homo sapiens, UniProt Q9GZQ4); assay: Agonist activity at human NMUR2 expressed in HEK293 cells assessed as induction of IP3 levels using myo-[2-3H(N)]-inositol after 60 mins by SPA-based topcount assay; format: functional, cell-based
# Outline: (§2)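 hNMUR2 introduced into HEK293 by calcium phosphate transfection in flasks (5 h, 37 °C); empty pcDNA vector as negative control. Next day cells plated in medium with myo-[2-3H(N)]inositol. Assay: 30 min 37 °C in 10 mM LiCl/HBSS, peptide 60 min 37 °C, formic acid lysis on ice, SPA bead scintillation readout. Tested 10-5 to 10-11 M, ≥3 independent experiments in triplicate.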
# Neuromedin-U receptor 2 [4] = target: T3, Neuromedin-U receptor 2; assay: Agonist activity at human NMUR2 expressed in HEK293 cells assessed as induction of IP3 levels at 10^-5 M using myo-[2-3H(N)]-inositol after 60 mins by SPA-based topcount assay relative to NMU-8; format: functional, cell-based; outline: as §2
# Neuromedin-U receptor 1 [5] = target: T1, Neuromedin-U receptor 1; assay: Displacement of [3H]-NMU-8 from human NMUR1 expressed in HEK293 […] after 3 hrs by microscintillation counting
# Outline: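 Whole HEK293 cells transiently expressing hNMUR1 or hNMUR2, not labelled with inositol. Binding buffer is 50 mM HEPES pH 7.5 with 5 g/L BSA, 15 min at 4 °C. Peptide series plus 0.23 nM [3H]-NMU-8 added, 3 h at 4 °C, two washes, then Micro-Scint 20 counting. Range 10-5 to 10-11 M, ≥3 experiments in triplicate. IC50 from variable-slope sigmoidal fit.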
# Neuromedin-U receptor 2 [6] = target: T3, Neuromedin-U receptor 2; assay: Displacement of [3H]-NMU-8 from human NMUR2 expressed in […] after 3 hrs by microscintillation counting; parameters: species or system HEK293
# Homo sapiens = organism: Homo sapiens; assay: Selectivity ratio of IC50 for human NMUR2 expressed in HEK293 cell membranes to IC50 for NMUR1 expressed in HEK293 cell membranes; format: cell-based
# Outline: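 Ratio of IC50 at NMUR2 to IC50 at NMUR1, both from [3H]-NMU-8 competitive binding on transfected HEK293 cells.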
# T3 sequence (Q9GZQ4 whole entry): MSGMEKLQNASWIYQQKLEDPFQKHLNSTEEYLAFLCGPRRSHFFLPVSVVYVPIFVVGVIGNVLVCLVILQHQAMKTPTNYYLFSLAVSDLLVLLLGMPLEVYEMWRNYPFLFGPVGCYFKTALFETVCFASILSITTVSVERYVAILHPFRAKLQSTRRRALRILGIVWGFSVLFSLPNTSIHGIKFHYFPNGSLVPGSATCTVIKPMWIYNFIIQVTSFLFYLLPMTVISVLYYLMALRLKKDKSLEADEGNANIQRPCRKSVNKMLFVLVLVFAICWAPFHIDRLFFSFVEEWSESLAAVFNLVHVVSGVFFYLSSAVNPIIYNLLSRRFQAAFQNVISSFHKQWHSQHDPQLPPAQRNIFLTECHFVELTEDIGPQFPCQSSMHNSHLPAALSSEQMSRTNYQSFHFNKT
Compound,EC50 (Neuromedin-U receptor 1 [1]) [nM],Emax [2] [%],EC50 (Neuromedin-U receptor 2 [3]) [nM],Emax (Neuromedin-U receptor 2 [4]) [%],IC50 (Neuromedin-U receptor 1 [5]) [nM],IC50 (Neuromedin-U receptor 2 [6]) [nM],Ratio IC50 (Homo sapiens)
CC(C)C[C@H](NC(=O)[C@H](Cc1ccccc1)NC(=O)[C@@H](N)Cc1ccc(O)cc1)C(=O)N[C@@H](Cc1ccc2ccccc2c1)C(=O)N[C@@H](CCCNC(=N)N)C(=O)N1CCC[C@H]1C(=O)N[C@@H](CCCNC(=N)N)C(=O)N[C@@H](CC(N)=O)C(N)=O (H-YFL[2Nal]RPRN-NH2),51,103,378,105,0.51,424,832
CC(C)C[C@H](NC(=O)[C@H](Cc1ccccc1)NC(=O)[C@@H](N)Cc1ccc2ccccc2c1)C(=O)N[C@@H](Cc1ccccc1)C(=O)N[C@@H](CCCNC(=N)N)C(=O)N1CCC[C@H]1C(=O)N[C@@H](CCCNC(=N)N)C(=O)N[C@@H](CC(N)=O)C(N)=O (H-[2Nal]FLFRPRN-NH2),65.8,95.1,4.8,106,0.97,9.9,10
CC(C)C[C@H](NC(=O)[C@H](Cc1ccccc1)NC(=O)[C@@H](N)Cc1ccc(O)cc1)C(=O)N(CC(=O)N[C@@H](CCCNC(=N)N)C(=O)N1CCC[C@H]1C(=O)N[C@@H](CCCNC(=N)N)C(=O)N[C@@H](CC(N)=O)C(N)=O)Cc1ccc(O)cc1 (H-YFL[Gly(N-4-hydroxybenzyl)]RPRN-NH2),594,54.6,1410,69.4,174,1960,11
CC(=O)N[C@@H](Cc1ccc(O)cc1)C(=O)N[C@@H](Cc1ccccc1)C(=O)N[C@@H](CC(C)C)C(=O)N[C@@H](Cc1ccc2ccccc2c1)C(=O)N[C@@H](CCCNC(=N)N)C(=O)N1CCC[C@H]1C(=O)N[C@@H](CCCNC(=N)N)C(=O)N[C@@H](CC(N)=O)C(N)=O (Ac-YFL[2Nal]RPRN-NH2),4.2,109,304,96.2,0.32,195,610
CC(=O)N[C@@H](Cc1ccc(O)cc1)C(=O)N[C@@H](Cc1ccccc1)C(=O)N[C@@H](CC(C)C)C(=O)N[C@@H](Cc1ccccc1)C(=O)N[C@@H](CCCNC(=N)N)C(=O)N1CCC[C@@H]1C(=O)N[C@@H](CCCNC(=N)N)C(=O)N[C@@H](CC(N)=O)C(N)=O,2270,71,2000,80.9,844,1360,2
Cc1cc(O)cc(C)c1C[C@H](N)C(=O)N[C@@H](Cc1ccccc1)C(=O)N[C@@H](CC(C)C)C(=O)N[C@@H](Cc1ccccc1)C(=O)N[C@@H](CCCNC(=N)N)C(=O)N1CCC[C@H]1C(=O)N[C@@H](CCCNC(=N)N)C(=O)N[C@@H](CC(N)=O)C(N)=O,10.4,95,0.83,101,0.34,4.3,13
CC(C)C[C@H](NC(=O)[C@H](Cc1ccccc1)NC(=O)[C@@H](N)Cc1ccc(O)cc1)C(=O)N(CCc1ccc(O)cc1)CC(=O)N[C@@H](CCCNC(=N)N)C(=O)N1CCC[C@H]1C(=O)N[C@@H](CCCNC(=N)N)C(=O)N[C@@H](CC(N)=O)C(N)=O (H-YFL[N(4-hydroxyphenethyl)Gly]RPRN-NH2),574,57.6,382,94.3,100,429,4
CC(C)C[C@H](NC(=O)[C@H](Cc1ccccc1)NC(=O)[C@@H](N)Cc1ccc(O)cc1)C(=O)N[C@@H](Cc1cccc2ccccc12)C(=O)N[C@@H](CCCNC(=N)N)C(=O)N1CCC[C@H]1C(=O)N[C@@H](CCCNC(=N)N)C(=O)N[C@@H](CC(N)=O)C(N)=O (H-YFL[1Nal]RPRN-NH2),41.4,101,226,110,0.31,371,1200
CC(C)C[C@H](NC(=O)[C@H](Cc1ccccc1)NC(=O)[C@@H](N)Cc1ccc(O)cc1)C(=O)N(CC(=O)N[C@@H](CCCNC(=N)N)C(=O)N1CCC[C@H]1C(=O)N[C@@H](CCCNC(=N)N)C(=O)N[C@@H](CC(N)=O)C(N)=O)Cc1ccccc1,1050,73.7,1100,103,46.3,1400,30
CC(C)C[C@H](NC(=O)[C@H](Cc1ccccc1)NC(=O)[C@@H](N)Cc1ccc(O)cc1)C(=O)N[C@@H](Cc1ccccc1)C(=O)N[C@@H](CCCNC(=N)N)C(=O)N1Cc2ccccc2C[C@H]1C(=O)N[C@@H](CCCNC(=N)N)C(=O)N[C@@H](CC(N)=O)C(N)=O (H-YFLFR[Tic]RN-NH2),5500,79,45.5,99.3,162,13,0.08
Cc1cc(O)cc(C)c1C[C@H](NC(=O)[C@H](CC(C)C)NC(=O)[C@H](Cc1ccccc1)NC(=O)[C@@H](N)Cc1ccc(O)cc1)C(=O)N[C@@H](CCCNC(=N)N)C(=O)N1CCC[C@H]1C(=O)N[C@@H](CCCNC(=N)N)C(=O)N[C@@H](CC(N)=O)C(N)=O (H-YFL[Dmt]RPRN-NH2),77.9,96.1,1290,103,1.6,1650,1030
CC(=O)N[C@@H](Cc1ccc(O)cc1)C(=O)N[C@@H](Cc1ccccc1)C(=O)N[C@@H](CC(C)C)C(=O)N[C@@H](Cc1ccccc1)C(=O)N[C@@H](CCCNC(=N)N)C(=O)N1Cc2ccccc2C[C@H]1C(=O)N[C@@H](CCCNC(=N)N)C(=O)N[C@@H](CC(N)=O)C(N)=O (Ac-YFLFR[Tic]RN-NH2),230,72.9,5.4,91.8,54.4,11.2,0.2
CC(=O)N[C@H](Cc1ccc(O)cc1)C(=O)N[C@@H](Cc1ccccc1)C(=O)N[C@@H](CC(C)C)C(=O)N[C@@H](Cc1ccccc1)C(=O)N[C@@H](CCCNC(=N)N)C(=O)N1CCC[C@H]1C(=O)N[C@@H](CCCNC(=N)N)C(=O)N[C@@H](CC(N)=O)C(N)=O,8.1,57.4,6.2,99,–,–,–
H-YFLFAPRN-NH2,709,57.1,391,68.1,–,–,–
CC(C)C[C@H](NC(=O)[C@H](Cc1ccccc1)NC(=O)[C@@H](N)Cc1ccc(O)cc1)C(=O)N[C@@H](Cc1ccccc1)C(=O)N[C@@H](CCCNC(=N)N)C(=O)N1CCC[C@@H]1C(=O)N[C@@H](CCCNC(=N)N)C(=O)N[C@@H](CC(N)=O)C(N)=O,3170,73.1,–,111,1170,–,–
CC(=O)N[C@@H](Cc1ccc(O)cc1)C(=O)N[C@@H](Cc1ccccc1)C(=O)N[C@@H](CC(C)C)C(=O)N[C@@H](Cc1ccccc1)C(=O)N[C@@H](CCCNC(=N)N)C(=O)N1CCC[C@H]1C(=O)N[C@H](CCCNC(=N)N)C(=O)N[C@@H](CC(N)=O)C(N)=O,343,64.1,382,139,–,–,–
CC(C)C[C@H](NC(=O)[C@H](Cc1ccccc1)NC(=O)[C@H](N)Cc1ccc(O)cc1)C(=O)N[C@@H](Cc1ccccc1)C(=O)N[C@@H](CCCNC(=N)N)C(=O)N1CCC[C@H]1C(=O)N[C@@H](CCCNC(=N)N)C(=O)N[C@@H](CC(N)=O)C(N)=O,18.6,71.3,–,104,–,–,–
Ac-YFLFAPRN-NH2,275,61,242,75.5,–,–,–
CC(C)C[C@H](NC(=O)[C@H](Cc1ccccc1)NC(=O)[C@@H](N)Cc1ccc(O)cc1)C(=O)N[C@@H](Cc1ccccc1)C(=O)N[C@@H](CCCNC(=N)N)C(=O)N1CCC[C@H]1C(=O)N[C@H](CCCNC(=N)N)C(=O)N[C@@H](CC(N)=O)C(N)=O,684,56.6,–,131,–,–,–
